Screening results (PubChem)
This is a sample that favours compounds with a hit; in the whole collection about 2.7% have one here.
Wee1 stabilizer – blocks degradation of human Wee1 kinase; HeLa Luc-Wee1K328M stability, luciferase luminescence; 100% = proteasome inhibitor MG132 effect; reporter increase, % at 5 µM; 1.2% of 220,000 active; AID 1321;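 active = activation above the mean of all tested compounds plus 3 SD, set per screening run, cut at about 8.8% in these data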;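 also: cells exposed to compound for 20 h before luminescence read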
p97 inhibitor – human p97 ATPase inhibition. 0.42% of 220,000 active. inhibition, % at 8 µM. recombinant p97 ATPase, Kinase-Glo ATP luminescence, 3 h. P55072; in the data active = inhibition above about 15%
TNF death inh – inhibitors of TNF-alpha induced necroptosis in Jurkat FADD-/- cells | Jurkat FADD-/- TNF necroptosis rescue, ATP luminescence, 24 h; 0 = TNF only, 100 = no-TNF cells | activation (protection from cell death), % at 10 µM | 0.068% of 220,000 active | AID 463075;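 active = activation, meaning protection from cell death, of at least 50% relative to plate controls; inactive = activation below 50%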;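 also: necroptosis triggered by 40 ng/mL TNF-alpha added together with compound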
M18AAP inhibitor – blocks P. falciparum M18 aspartyl aminopeptidase; recombinant PfM18AAP, H-Glu-NHMec fluorogenic cleavage; inhibition, % at 7.35 µM; 1.2% of 290,000 active; AID 1822;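 active = inhibition above the campaign mean inhibition over all tested compounds plus 3 SD, cut at about 28% in these data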
RBBP9 inh – blocks human serine hydrolase RBBP9; O75884; recombinant RBBP9, FP-Rh probe fluorescence polarization; inhibition, % at 7.94 µM; 0.2% of 220,000 active;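 active = inhibition above the campaign mean of all tested compounds plus 3 SD, cut at about 14% in these data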
Target sequence (O75884 whole entry, looked up): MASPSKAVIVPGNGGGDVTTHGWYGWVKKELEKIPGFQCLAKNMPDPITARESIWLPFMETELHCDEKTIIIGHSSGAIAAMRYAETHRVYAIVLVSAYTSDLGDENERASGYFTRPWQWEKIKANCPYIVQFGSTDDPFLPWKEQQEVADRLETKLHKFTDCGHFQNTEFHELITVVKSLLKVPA
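Material: RBBP9 protein. Amount: RBBP9 at 2.5 µM in dispensed solution, before mixing. Schedule: 30 min then 45 min, 25 °C. Medium: Tris buffer pH 8.0, NaCl, Pluronic. Measured by: fluorescence polarization. Measure: percent inhibition from mP, scaled between DMSO and no-protein wells. Replication: one well per compound.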
zVAD death inh – L929 zVAD cell death inhibition. AID 1377. 0.38% of 220,000 active. L929 zVAD necroptosis rescue, ATP luminescence, 24 h; with zVAD 60 µM. viability rescue, % at 10 µM;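 active = activation, scaled between plate controls, above about 75%, limit read from the data; inactive = activation under that limit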
Numbers stand for hits; - = inactive; . = no result given.

SMILES	Wee1 stabilizer	p97 inhibitor	TNF death inh	M18AAP inhibitor	RBBP9 inh	zVAD death inh
NC(=O)CCS(=O)(=O)c1ccc(Cl)cc1	10	-	-	-	-	-
CCOc1ccc(/C=C/C(=O)c2cc(Br)ccc(=O)c2O)cc1	-	-	-	-	-	-
CC12CCCCC1N(O)C(=O)C(=O)N2O (centres undefined)	-	-	-	-	-	-
Nc1nc(Nc2ccccc2)nc(NCc2ccccc2)c1[N+](=O)[O-]	-	-	-	-	-	-
Cc1ccc(S(=O)(=O)N(C)c2c(C)ccc(S(=O)(=O)NC(C)(C)C)c2C)cc1	-	-	-	-	-	-
COc1cc(C2C(C(=O)c3ccc(C)o3)=C(O)C(=O)N2c2cc(C)on2)ccc1O (centres undefined)	-	-	-	28	-	-
CC(C)(CCC(=S)N1CCOCC1)C1CCCCC1	.	.	.	30	.	.
O=C(CSc1nnc(-c2ccc(F)cc2)o1)NC1CCCCC1	10	-	-	-	-	-
Cc1cc(C)cc(C(=O)Nn2cnnc2)c1	.	.	.	31	.	.
COc1cccc(/C=N/Nc2nc3ccccc3[nH]2)c1O	-	-	-	30	-	-
O=C(Cc1cccs1)NNC(=S)NC(=O)c1ccc(F)c(F)c1	-	-	-	44	-	-
O=C(NCCNc1nccc(C(F)(F)F)n1)c1cccs1	9.2	-	-	-	-	-
Cc1nnn(-c2nonc2N)c1C(=O)NNC(=O)c1ccc(Cl)c(Cl)c1	-	-	-	-	-	-
O=C(/C=C/c1ccc2c(c1)OCCCO2)c1ccccc1O	-	-	-	-	-	-
CCC(CO)NCc1ccc(OCC(O)c2ccccc2)c(OC)c1 (centres undefined)	.	.	.	-	.	.
Cc1ccc(C)c(-n2cc[nH]c2=S)c1	-	-	-	30	-	-
O=C(NNS(=O)(=O)c1ccccc1)c1ccc([N+](=O)[O-])cc1	.	.	.	29	.	.
Cc1cc(NS(=O)(=O)c2ccc(NC(=O)Nc3ccc4c(c3)OCO4)cc2)no1	8.9	-	-	-	-	-
COc1cc(/C=C/c2cc[n+](C)cc2)ccc1OCC(=O)Nc1ccccc1	.	.	.	-	.	.
COc1ccc(/C=N\NC(=O)c2cccc([N+](=O)[O-])c2)cc1Cn1cc([N+](=O)[O-])cn1	-	-	-	-	-	-
COc1ccc(C(=O)Nc2c(Cl)cc(Cl)cc2C(=O)N2CCOCC2)cc1	8.9	-	-	-	-	-
COc1ccc(C(=O)Oc2ccc[nH]c2=O)cc1	-	-	-	-	-	-
COc1ccc(C2CC3(CC(C)(C)NC(SC)=N3)Oc3cc(O)cc(C)c32)cc1 (centres undefined)	-	-	-	-	-	-
COc1ccc(Cc2nnc(NC(=O)CS(=O)(=O)c3ccccc3)s2)cc1OC	.	.	.	-	.	.
COc1ccc(NC(=S)N2CCC(NC(=O)C3CCCCC3)CC2)cc1	.	.	.	-	.	.
SMILES	Wee1 stabilizer	p97 inhibitor	TNF death inh	M18AAP inhibitor	RBBP9 inh	zVAD death inh
CCn1c(=O)c2c(n3c(=S)[nH]nc13)-c1ccccc1CC21CCCCC1	-	-	-	-	-	-
O=C(/C=C/c1cnc2ccccc2n1)NC12CC3CC(CC(C3)C1)C2	-	-	-	-	-	-
COC(=O)C1=C(N)Oc2cc(C)n(Cc3cccnc3)c(=O)c2C1c1cccc(OC)c1OC (centres undefined)	9.2	-	-	-	-	-
CCc1ccc(C(=O)NNC(=O)c2cc(S(=O)(=O)N(C)C)ccc2N2CCCC2)cc1	.	.	.	-	.	.
O=C(Cn1c(=S)[nH]c2ccccc2c1=O)NCCc1ccccc1	9.5	-	-	-	-	-
COc1ccc(CNC(=O)CNC(=O)c2ccc(C(C)(C)C)cc2)cc1OC	.	.	.	-	.	.
C=CCn1c(SCC(=O)NC2CCS(=O)(=O)C2)nc2scc(C3CC3)c2c1=O (centres undefined)	9.7	-	-	-	-	-
CCc1ccc(-n2c(=O)c3ccccc3n3c(=S)[nH]nc23)cc1	.	.	.	-	.	.
Cc1nn(C(C)(C)C)c(NC(=O)c2ccccc2)c1C#N	.	.	.	-	.	.
Cc1c(NC(=S)NNC(=O)CCC(=O)O)c(=O)n(-c2ccccc2)n1C	-	-	-	-	-	-
O=C(CCN1CCOCC1)NNC(=S)NC(=O)c1ccc(Br)cc1	-	-	-	30	-	-
Cc1c(CN(C)C(=O)/C=C/c2ccc([N+](=O)[O-])cc2)cnn1C	8.9	-	-	-	-	-
Cc1cc(C)c2c3c(sc2n1)C(=O)N(c1ccccc1C)CC(=O)N3	9.5	-	-	-	-	-
COc1cc(-c2nnc(COC(=O)c3c4c(nc5ccccc35)CCCC4)o2)cc(OC)c1OC	10.0	-	-	-	-	-
CCOC(=O)c1ccc(NC(=O)/C=C/c2cccs2)cc1	11	-	-	-	-	-
CN1CCN(C(=S)c2ccc(-c3cccc([N+](=O)[O-])c3)o2)CC1	10	-	-	-	-	-
CC(C)(C)c1ccc(/C=N/N2C(=O)CSC2=S)cc1	.	.	.	31	.	.
CC(C)c1ccc(/C=N/NC(=O)c2ccccc2Cl)cc1	8.9	-	-	-	-	-
O=C(Cc1cccs1)NNC(=S)NC(=O)c1ccccc1	-	-	-	35	-	-
Cc1ccc(NC(=S)NNc2ncc(C(F)(F)F)cc2Cl)c(C)c1	-	-	-	28	-	-
O=C1C([N+](=O)[O-])=C(O)c2cccc3cccc1c23	.	.	.	32	.	.
COc1ccc(C)cc1S(=O)(=O)NC(C)C(=O)Nc1ccc2c(c1)OCO2 (centres undefined)	.	.	.	-	.	.
CC1CC(C)CN(C(=O)CSc2nnc(-c3ccc(Cl)cc3)o2)C1 (centres undefined)	-	-	-	-	-	83
C=C1c2ccccc2NC(=S)N1Cc1ccc2c(c1)OCO2	-	-	-	31.6	-	-
O=C(Oc1ccc[nH]c1=O)c1cc([N+](=O)[O-])cc([N+](=O)[O-])c1	-	-	-	30	-	-
SMILES	Wee1 stabilizer	p97 inhibitor	TNF death inh	M18AAP inhibitor	RBBP9 inh	zVAD death inh
Oc1cc2ccccc2cc1-c1n[nH]c(=S)o1	8.9	-	-	-	-	-
C/C(=N/NS(=O)(=O)c1cc(C)ccc1C)c1ccc2c(c1)OCO2	.	.	.	-	.	.
O=C(CCn1c(=S)[nH]c2ccccc2c1=O)NCCSCc1ccccc1	-	-	-	-	-	-
O=C(c1ccc(S(=O)(=O)N2CCCCC2)cc1)N1CCN(c2ccccc2F)CC1	-	-	-	-	-	-
Cc1cc(=S)[nH]c2c(C)cccc12	-	-	-	33	-	-
COc1cc(/C=C(/C#N)C(=O)Nc2ccc(Cl)cc2)ccc1Oc1nc(Cl)ncc1F	-	-	-	-	-	-
COc1ccc(-n2c(NC(=O)c3ccc(Br)o3)c(C#N)c3nc4ccccc4nc32)cc1	-	-	-	-	-	-
COc1ccc(Oc2ccc(-c3ccn[nH]3)cc2)cc1	-	-	-	-	-	-
O=C(Nc1nncs1)c1cc2c(s1)CCC2	-	-	-	-	-	-
Cc1ccc(C(=O)Nc2ccccc2C(=O)N2CCCC(C)C2)cc1 (centres undefined)	.	.	.	-	.	.
COc1ccc(Cl)cc1C(=O)NCCCN1CCOCC1	.	.	.	-	.	.
O=C(CN1CCN(C(c2ccccc2)c2ccccc2)CC1)N1N=CCC1c1ccccc1 (centres undefined)	-	-	68	-	-	-
C/C=C/c1ccc(OCCCCOc2c(OC)cccc2OC)c(OC)c1	15	-	-	-	-	-
